Laboratory results reported in ChEMBL document CHEMBL4622973, “Discovery of Potent Small-Molecule SIRT6 Activators: Structure-Activity Relationship and Anti-Pancreatic Ductal Adenocarcinoma Activity” (J Med Chem, 2020).
Calls of active or inactive are those of the source. The rule behind the calls is not given here.

Key:
PANC-1 [1] = assay: Antiproliferative activity against human PANC1 cells assessed as reduction in cell viability incubated for 72 hrs by MTT assay; format: functional, cell-based
Procedure, shortened: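 PDAC cells grown in DMEM or RPMI1640 with 10% FBS and penicillin/streptomycin at 37 °C, 5% CO2. Plated in triplicate, then treated with a concentration series for 72 h. Viability read by MTT. IC50 calculated from dose-response curves.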

Bel-7402 = assay: Antiproliferative activity against human Bel7402 cells assessed as reduction in cell viability incubated for 72 hrs by MTT assay; format: functional, cell-based
NCI-H1975 = assay: Antiproliferative activity against human NCI-H1975 cells assessed as reduction in cell viability incubated for 72 hrs by MTT assay; format: functional, cell-based
PANC-1 [2] = assay: Inhibition of colony formation in human PANC1 cells incubated for 9 to 18 days by crystal violet staining based assay; format: functional, cell-based
Procedure, shortened: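 Cells are seeded per well at the line-specific density: BXPC-3 750, PANC-1 500, AsPC-1 2200, MIAPaCa-2 500. Compound at several concentrations is added after 24 h. Incubation runs 9–18 days (BXPC-3 18 days, PANC-1 14 days). Cells are then fixed with 4% paraformaldehyde and stained with crystal violet, and colonies of more than 50 cells are counted.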

PANC-1 [3] = assay: Induction of apoptosis in human PANC1 cells incubated for 48 hrs by propidium iodide and Annexin V-FITC staining based flow cytometry; format: functional, cell-based
Procedure, shortened: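 PANC-1 and BXPC-3 cells seeded in 6-well plates and treated with a concentration series for 48 h. Stained with Annexin V-FITC and propidium iodide for 10 min in the dark. Annexin V+ populations measured by flow cytometry.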

BXPC-3 = assay: Inhibition of cell migration of human BxPC3 cells at 10 umol/L incubated for 24 hrs by inverted microscopy relative to control; format: functional; settings: BXPC-3, 24 h
Procedure, shortened: (§1)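 PDAC cells are grown to a confluent monolayer at 37 °C in 5% CO2. The monolayer is scratched with a 200 μL pipette tip to make a gap of constant width, then washed with PBS. Cells are exposed to a range of compound concentrations. They are imaged by inverted microscope after 24 h. Migrated cells are counted by hand, and inhibition is expressed relative to untreated wells (100%).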

ASPC1 = assay: Inhibition of cell migration of human AsPC1 cells at 10 umol/L incubated for 24 hrs by inverted microscopy relative to control; format: functional; settings: ASPC1, 24 h; procedure, shortened: as §1
[4] = target: T1, NAD-dependent protein deacylase sirtuin-6 (Homo sapiens, UniProt Q8N6T7); assay: […] in human BxPC3 cells assessed as reduction in H3K9ac levels incubated for 72 hrs by Western blot analysis; format: cell-based; settings: BXPC-3
Procedure, shortened: (§2)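 Cells incubated 72 h with various compound concentrations; whole-cell RIPA lysates with protease inhibitors, BCA-normalised, separated on 12% SDS-PAGE, transferred to PVDF, blocked in 5% milk or BSA. Probed 10 h at 4 °C with antibodies to SIRT6, acetyl-H3K9/K18/K56, total H3, Lin28b, Myc, IGF2BP3, β-actin; HRP secondary, chemiluminescent detection.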

[5] = target: T1, NAD-dependent protein deacylase sirtuin-6; assay: […] in human BxPC3 cells assessed as reduction in Lin28b expression levels at 25 uM incubated for 72 hrs by Western blot analysis; format: cell-based; settings: BXPC-3; procedure, shortened: as §2
[6] = Toxicity in BALB/c nude mouse xenografted with human PANC1 cells assessed as induction of body weight loss at 100 to 150 mg/kg/day, po for 30 days; format: organism-based, PANC-1; settings: in vivo, 720 h
Procedure, shortened: (§3)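 Female BALB/c nude mice, 6–8 weeks old, received 5×10⁶–1×10⁷ PANC-1 cells subcutaneously in the right flank. Once tumors reached 130–150 mm³, mice were randomized (n = 6) to vehicle or 100 or 150 mg/kg/d given orally for 30 days. Body weight and toxicity were monitored against the vehicle group.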

[7] = Toxicity in BALB/c nude mouse xenografted with human PANC1 cells assessed as induction of toxicity symptoms at 100 to 150 mg/kg/day, po for 30 days; format: organism-based, PANC-1; settings: in vivo, 720 h; procedure, shortened: as §3
[8] = Oral bioavailability in Sprague-Dawley rat at 10 mg/kg after 0.083 to 24 hrs by LC-MS/MS analysis; format: ADME, organism-based; settings: in vivo
Procedure, shortened: (§4)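 Male Sprague-Dawley rats, 6–8 weeks old, received a single dose of 10 mg/kg p.o. or 2 mg/kg i.v. The vehicle was 5% DMSO, 10% Solutol and 85% saline at pH 7. Blood was taken by cardiac puncture at 0.083–24 h (p.o.) or 0.25–24 h (i.v.), and plasma was measured by LC-MS/MS. Values are mean ± SD, n = 3.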

[9] = Clearance in Sprague-Dawley rat at 2 mg/kg, iv after 0.25 to 24 hrs by LC-MS/MS analysis; format: ADME, organism-based; settings: in vivo
Procedure, shortened: (§5)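 Male Sprague-Dawley rats, 6-8 weeks old. Dosing solution of 10 (PO) or 2 (IV) mg/mL in 5% DMSO, 10% Solutol and 85% saline, pH 7. Blood taken by cardiac puncture at 0.083–24 h (PO) or 0.25–24 h (IV). Plasma levels measured by LC-MS/MS. Values are mean ± SD, n = 3.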

[10] = Volume of distribution at steady state in Sprague-Dawley rat at 2 mg/kg, iv after 0.25 to 24 hrs by LC-MS/MS analysis; format: ADME, organism-based; settings: in vivo; procedure, shortened: as §4
[11] = AUC (0 to t) in Sprague-Dawley rat at 2 mg/kg, iv after 0.25 to 24 hrs by LC-MS/MS analysis; format: ADME, organism-based; settings: in vivo; procedure, shortened: as §5
[12] = target: NAD-dependent protein deacetylase sirtuin-3, mitochondrial (Homo sapiens, UniProt Q9NTG7); assay: Inhibition of SIRT3 (unknown origin) by FDL assay
Procedure, shortened: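 SIRT3 and SIRT5 tested by an outsourced FDL fluorogenic deacetylase assay, each from a different contract provider. The IC50 was determined for each enzyme, with concentrations going up to 200 μM.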

Histone deacetylase 9 = Histone deacetylase 9 (Homo sapiens, UniProt Q9UKV0); assay: Inhibition of HDAC9 (unknown origin) by FDL assay
Procedure, shortened: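 Selectivity testing by FDL assay at concentrations up to 200 µM. SIRT1-2 assays run by an outside contract provider. Values reported as IC50.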

T1 sequence (Q8N6T7 whole entry): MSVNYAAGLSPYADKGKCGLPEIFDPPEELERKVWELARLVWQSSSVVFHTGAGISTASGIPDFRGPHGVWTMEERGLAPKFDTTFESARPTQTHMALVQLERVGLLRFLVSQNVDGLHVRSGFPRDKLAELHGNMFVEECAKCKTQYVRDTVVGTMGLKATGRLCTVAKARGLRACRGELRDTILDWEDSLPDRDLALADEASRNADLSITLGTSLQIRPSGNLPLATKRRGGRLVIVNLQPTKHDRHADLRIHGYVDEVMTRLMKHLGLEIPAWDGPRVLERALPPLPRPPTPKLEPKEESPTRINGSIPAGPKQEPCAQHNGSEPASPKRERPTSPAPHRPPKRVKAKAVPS
Sequence of NAD-dependent protein deacetylase sirtuin-3, mitochondrial (Q9NTG7 whole entry): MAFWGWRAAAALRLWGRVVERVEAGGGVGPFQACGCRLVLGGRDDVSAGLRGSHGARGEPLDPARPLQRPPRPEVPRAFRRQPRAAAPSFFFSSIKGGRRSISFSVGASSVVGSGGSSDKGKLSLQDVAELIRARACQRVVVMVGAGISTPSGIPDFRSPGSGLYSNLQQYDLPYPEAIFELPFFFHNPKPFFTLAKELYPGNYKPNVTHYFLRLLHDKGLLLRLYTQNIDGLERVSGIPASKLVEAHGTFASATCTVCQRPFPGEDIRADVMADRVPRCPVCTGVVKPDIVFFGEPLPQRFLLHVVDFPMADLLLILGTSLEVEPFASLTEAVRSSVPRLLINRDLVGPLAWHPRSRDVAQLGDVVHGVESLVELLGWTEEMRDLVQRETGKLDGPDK
Sequence of Histone deacetylase 9 (Q9UKV0 whole entry): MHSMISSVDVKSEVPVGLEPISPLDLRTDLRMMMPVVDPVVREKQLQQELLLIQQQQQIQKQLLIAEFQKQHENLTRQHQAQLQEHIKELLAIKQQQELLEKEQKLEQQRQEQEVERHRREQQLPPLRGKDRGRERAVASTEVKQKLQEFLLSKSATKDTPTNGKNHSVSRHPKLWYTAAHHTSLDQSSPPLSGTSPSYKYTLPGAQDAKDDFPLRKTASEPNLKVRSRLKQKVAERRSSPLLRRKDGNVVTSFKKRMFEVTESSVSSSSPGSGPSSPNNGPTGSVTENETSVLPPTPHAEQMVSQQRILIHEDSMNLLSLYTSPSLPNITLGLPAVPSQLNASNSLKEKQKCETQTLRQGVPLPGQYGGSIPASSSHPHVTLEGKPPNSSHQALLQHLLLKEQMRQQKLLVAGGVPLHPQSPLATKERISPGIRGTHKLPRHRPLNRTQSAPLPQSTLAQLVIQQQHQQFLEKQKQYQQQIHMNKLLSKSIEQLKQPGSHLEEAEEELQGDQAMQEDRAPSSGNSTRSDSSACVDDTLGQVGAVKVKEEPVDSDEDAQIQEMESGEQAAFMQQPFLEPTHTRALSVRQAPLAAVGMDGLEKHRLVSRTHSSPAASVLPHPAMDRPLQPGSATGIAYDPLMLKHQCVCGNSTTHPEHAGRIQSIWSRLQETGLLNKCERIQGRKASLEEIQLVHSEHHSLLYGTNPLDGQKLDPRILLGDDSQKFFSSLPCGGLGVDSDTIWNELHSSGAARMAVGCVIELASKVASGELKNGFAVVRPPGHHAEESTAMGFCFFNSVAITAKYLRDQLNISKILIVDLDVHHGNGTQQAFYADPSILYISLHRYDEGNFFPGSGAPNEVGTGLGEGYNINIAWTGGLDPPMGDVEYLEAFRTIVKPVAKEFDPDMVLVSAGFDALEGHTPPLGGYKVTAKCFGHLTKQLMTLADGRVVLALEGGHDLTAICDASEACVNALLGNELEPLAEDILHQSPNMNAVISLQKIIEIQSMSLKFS

IC50 (PANC-1 [1]; PANC-1, 72 h): 4.13 µM | inhibition [4]: Dose-dependent effect | inhibition [5]: Active | bioavailability [8]: 4.24% | CL [9]: 10 mL/min/kg | Vdss [10]: 1112.8 L/kg | AUCt [11]: 3326.13 ng·mL·h | IC50 [12]: > 200 µM | IC50 (Histone deacetylase 9): > 200 µM
Structure (SMILES): O=C(NC(c1ccccc1)c1ccccc1)c1cc(-c2cc3ccccc3o2)nc2ccccc12
Activity (PANC-1 [1]): Dose-dependent effect | Activity (Bel-7402): Active | Activity (NCI-H1975): Active | inhibition (PANC-1 [2]): Dose-dependent effect | Activity (PANC-1 [3]): Dose-dependent effect | inhibition at 10 µM (BXPC-3): 70% | inhibition at 10 µM (ASPC1): 55.4% | Activity [6]: Non-Toxic | Activity [7]: Non-Toxic
